Measurements taken from ChEMBL document CHEMBL2086333, “Albopunctatone, an antiplasmodial anthrone-anthraquinone from the Australian ascidian Didemnum albopunctatum” (J Nat Prod, 2012).
pIC50: −log10 of the molar value. The source made the active and inactive calls. No cut-off for these calls is given here.

Tests used:
[1] = Selectivity index, ratio of cytotoxicity against human SU8686 cells to IC50 for chloroquine-sensitive Plasmodium falciparum 3D7; type: toxicity, cell-based; conditions: read-out: Selectivity Index
[2] = system: Plasmodium falciparum; assay: Antimalarial activity against chloroquine-resistant Plasmodium falciparum Dd2 assessed as reduction in parasite replication incubated for 72 hrs; conditions: Dd2, 72 h
[3] = system: Plasmodium falciparum; assay: Antimalarial activity against chloroquine-sensitive Plasmodium falciparum 3D7 assessed as reduction in parasite replication incubated for 72 hrs; conditions: 3D7, 72 h
[4] = Toxicity against human SU8686 cells at =<40 uM incubated for 72 hrs by resazurin dye reduction assay; type: cell-based; conditions: su.86.86, 72 h
Procedure, shortened: (§1)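 Adherent cancer cells seeded according to growth rate, compound exposure 72 h at 37 °C, 5% CO2, highest concentration 40 μM. Resazurin at 600 μM final, 4 h, fluorescence 530/595 nm. % growth inhibition scaled between >10% DMSO or 20 μM puromycin (100%) and 0.4% DMSO (0%). Triplicate. IC50 by variable-slope nonlinear regression on log dose.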

[5] = Selectivity index, ratio of cytotoxicity against human BxPC3 cells to IC50 for chloroquine-sensitive Plasmodium falciparum 3D7; type: toxicity, cell-based, BXPC-3; conditions: read-out: Selectivity Index
[6] = system: MCF-10A; assay: Toxicity against human MCF10A cells at =<40 uM incubated for 72 hrs by resazurin dye reduction assay; type: cell-based; procedure, shortened: as §1
[7] = Toxicity against human MDA-M cells at =<40 uM incubated for 72 hrs by resazurin dye reduction assay; type: cell-based; procedure, shortened: as §1
[8] = system: BXPC-3; assay: Toxicity against human BxPC3 cells at =<40 uM incubated for 72 hrs by resazurin dye reduction assay; type: cell-based; conditions: bxpc-3, 72 h; procedure, shortened: as §1
[9] = system: HEK293; assay: Toxicity against human HEK293 cells at =<40 uM incubated for 72 hrs by resazurin dye reduction assay; type: cell-based; conditions: hek293, 72 h
Procedure, shortened: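 HEK293 adherent cells, compound exposure 72 h at 37 °C, 5% CO2, highest concentration 40 μM. Supernatant replaced with 10% Presto Blue in DMEM plus 2 mM glutamax, 3 h, fluorescence 530/595 nm. % inhibition scaled between >10% DMSO or 20 μM puromycin (100%) and 0.4% DMSO (0%). Triplicate. IC50 by variable-slope nonlinear regression.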

[10] = system: BT-474; assay: Toxicity against human BT474 cells at =<40 uM incubated for 72 hrs by resazurin dye reduction assay; type: cell-based; conditions: bt-474, 72 h; procedure, shortened: as §1
[11] = system: Trypanosoma brucei brucei; assay: Antitrypanosomal activity against Trypanosoma brucei brucei up to 40 uM incubated for 48 hrs by Alamar Blue assay; type: functional, organism-based
Procedure, shortened: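 T. b. brucei at 2000 cells/mL in HMI-9 with 10% FCS and penicillin/streptomycin, preincubated 24 h. Compound in DMSO prediluted 1:20 in supplemented DMEM, tested up to 40 μM, 48 h at 37 °C, 5% CO2. Alamar Blue added, 2 h under the same conditions then 22 h RT. Fluorescence ex 535/em 590 nm.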

[12] = Selectivity index, ratio of cytotoxicity against human BT474 cells to IC50 for chloroquine-sensitive Plasmodium falciparum 3D7; type: toxicity, cell-based, BT-474; conditions: read-out: Selectivity Index
[13] = Selectivity index, ratio of cytotoxicity against human PANC1 cells to IC50 for chloroquine-sensitive Plasmodium falciparum 3D7; type: toxicity, cell-based, PANC-1; conditions: read-out: Selectivity Index
[14] = Selectivity index, ratio of cytotoxicity against human MDA-M cells to IC50 for chloroquine-sensitive Plasmodium falciparum 3D7; type: toxicity, cell-based; conditions: read-out: Selectivity Index
[15] = Selectivity index, ratio of cytotoxicity against human HEK293 cells to IC50 for chloroquine-sensitive Plasmodium falciparum 3D7; type: toxicity, cell-based; conditions: read-out: Selectivity Index
[16] = system: PANC-1; assay: Toxicity against human PANC1 cells at =<40 uM incubated for 72 hrs by resazurin dye reduction assay; type: cell-based; conditions: panc-1, 72 h; procedure, shortened: as §1
[17] = Selectivity index, ratio of cytotoxicity against human MCF10A cells to IC50 for chloroquine-sensitive Plasmodium falciparum 3D7; type: toxicity, cell-based, MCF-10A; conditions: read-out: Selectivity Index
[18] = system: Plasmodium falciparum; assay: Antimalarial activity against chloroquine-resistant Plasmodium falciparum Dd2 assessed as reduction in parasite replication at 40 uM incubated for 72 hrs
[19] = system: Plasmodium falciparum; assay: Antimalarial activity against chloroquine-sensitive Plasmodium falciparum 3D7 assessed as reduction in parasite replication at 40 uM incubated for 72 hrs
[20] = Growth inhibition of human SU8686 cells at 20 uM incubated for 72 hrs by resazurin dye reduction assay; type: functional; conditions: SU.86.86, 72 h, read-out: GI
[21] = system: PANC-1; assay: Growth inhibition of human PANC1 cells at 20 uM incubated for 72 hrs by resazurin dye reduction assay; type: functional; conditions: PANC-1, 72 h, read-out: GI
[22] = Growth inhibition of human HEK293 cells at 20 uM incubated for 72 hrs by resazurin dye reduction assay; type: cell-based; conditions: read-out: GI
[23] = system: BXPC-3; assay: Growth inhibition of human BxPC3 cells at 20 uM incubated for 72 hrs by resazurin dye reduction assay; type: functional; conditions: BXPC-3, 72 h, read-out: GI
[24] = system: BT-474; assay: Growth inhibition of human BT474 cells at 20 uM incubated for 72 hrs by resazurin dye reduction assay; type: functional; conditions: BT-474, 72 h, read-out: GI
[25] = Growth inhibition of human MCF10A cells at 20 uM incubated for 72 hrs by resazurin dye reduction assay; type: cell-based, MCF-10A; conditions: read-out: GI
[26] = Growth inhibition of human MDA-M cells at 20 uM incubated for 72 hrs by resazurin dye reduction assay; type: functional; conditions: read-out: GI

**Q.** For `O=C1c2cccc(O)c2C(=O)c2c1ccc(C1(O)c3cccc(O)c3C(=O)c3c(O)cccc31)c2O` [ALBOPUNCTATONE], which selectivity ratio [1] is on record?
**A.** The selectivity ratio was greater than 9.1.

**Q.** And the pIC50 [2]?
**A.** Its pIC50 is 5.28.

**Q.** And the pIC50 [3]?
**A.** The pIC50 was 5.36.

**Q.** And the Activity [4]?
**A.** The Activity was “Non-toxic”.

**Q.** And the selectivity ratio [5]?
**A.** The selectivity ratio was greater than 9.1.

**Q.** And the Activity [6]?
**A.** Its Activity is “Non-toxic”.

**Q.** And the Activity [7]?
**A.** Its Activity is “Non-toxic”.

**Q.** And the Activity [8]?
**A.** Its Activity is “Non-toxic”.

**Q.** And the Activity [9]?
**A.** The Activity was “Non-toxic”.

**Q.** And the Activity [10]?
**A.** Its Activity is “Non-toxic”.

**Q.** What about the Activity [11] of the same molecule?
**A.** The Activity was “inactive”.

**Q.** What about the selectivity ratio [12] of the same molecule?
**A.** Its selectivity ratio is greater than 9.1.

**Q.** What about the selectivity ratio [13] of the same molecule?
**A.** Its selectivity ratio is greater than 9.1.

**Q.** And the selectivity ratio [14]?
**A.** Its selectivity ratio is greater than 9.1.

**Q.** What about the selectivity ratio [15] of the same molecule?
**A.** The selectivity ratio was greater than 9.1.

**Q.** And the Activity [16]?
**A.** Its Activity is “Non-toxic”.

**Q.** And the selectivity ratio [17]?
**A.** Its selectivity ratio is greater than 9.1.

**Q.** With `C[C@@H]1CC[C@H]2[C@@H](C)C(=O)O[C@@H]3O[C@@]4(C)CC[C@@H]1[C@]32OO4` [ARTEMISININ] as the molecule, how does the pIC50 [3] read?
**A.** Its pIC50 is 8.14.

**Q.** With `O=C1c2cccc(O)c2C(=O)c2c(O)cccc21` [DANTHRON] as the molecule, how does the Activity [18] read?
**A.** The Activity was “inactive”.

**Q.** And the Activity [4]?
**A.** The Activity was “Non-toxic”.

**Q.** And the Activity [6]?
**A.** Its Activity is “Non-toxic”.

**Q.** And the Activity [19]?
**A.** The Activity was “inactive”.

**Q.** What about the Activity [7] of the same molecule?
**A.** Its Activity is “Non-toxic”.

**Q.** And the Activity [8]?
**A.** The Activity was “Non-toxic”.

**Q.** What about the Activity [9] of the same molecule?
**A.** The Activity was “Non-toxic”.

**Q.** What about the Activity [10] of the same molecule?
**A.** The Activity was “Non-toxic”.

**Q.** And the Activity [11]?
**A.** The Activity was “inactive”.

**Q.** And the Activity [16]?
**A.** Its Activity is “Non-toxic”.

**Q.** Which results are given for `COc1ccc(C[C@H](N)C(=O)N[C@H]2[C@@H](O)[C@H](n3cnc4c(N(C)C)ncnc43)O[C@@H]2CO)cc1` [PUROMYCIN]?
**A.** inhibition of growth at 20 µM [20]: 100%; inhibition of growth at 20 µM [21]: 100%; pIC50 [3]: 7.05; inhibition at 72 h, 20 µM [22]: 100%; inhibition of growth at 20 µM [23]: 100%; inhibition of growth at 20 µM [24]: 100%; inhibition at 72 h, 20 µM [25]: 100%; inhibition of growth at 20 µM [26]: 100%
